A selection: hits, their analogues and other compounds. The true share with any hit is near 2.1%.
PGE2 EP2 inh = inhibitors of human EP2 prostaglandin E2 receptor | P43116 | C6 glioma cells expressing human EP2, cAMP TR-FRET; cells stimulated with saturating PGE2 | inhibition, % at 25 µM | 0.52% of 260,000 active | AID 1422;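 active = percent inhibition above 40 after rounding to a whole number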;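 note: rat C6 glioma host cells with rolipram phosphodiesterase inhibitor present; the protocol text gives 20 µM as final concentration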
FXIa inh 1536 = inhibitors of human coagulation factor XIa; P03951; purified FXIa, Boc-Glu-Ala-Arg-AMC fluorogenic substrate; inhibition, % at 5 µM; 0.14% of 220,000 active;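 active = inhibition of at least 40%; inactive = inhibition below 40%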;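 note: fluorescence of freed AMC excited at 355 nm; 0% = enzyme without compound and 100% = no enzyme blank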
hK5 inh = blocks human kallikrein 5 protease activity; recombinant hK5, fluorogenic AMC substrate cleavage; inhibition, % at 5 µM; AID 873; 0.59% of 210,000 active;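 active = inhibition of 40% or more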;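 note: 0% = enzyme controls without compound and 100% = no-enzyme blanks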
thrombin 1536 = thrombin (human) inhibition; AID 1046; 0.26% of 220,000 active; inhibition, % at 5 µM; alpha-thrombin, Boc-VPR-AMC fluorogenic substrate cleavage; P00734;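 active = inhibition at or above 40%; inactive = inhibition below 40%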;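 note: 0% = enzyme with no compound and 100% = wells without enzyme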
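Assay system: human alpha-thrombin enzyme. Reagent: Boc-VPR-AMC substrate, 15 µM final. Compound dosing: one concentration per compound, 5 µM, with 0.2% DMSO. Incubation: room-temperature reaction. Technique: AMC fluorescence, 355/460 nm. Measure: % inhibition relative to enzyme controls and enzyme-free blanks.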
FXIIa inh = factor XIIa (human) inhibition | P00748 | purified FXIIa, Boc-QGR-AMC fluorogenic substrate, 2 h | inhibition, % at 5 µM | 0.3% of 220,000 active | AID 800; in the data active = inhibition above about 40%;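 note: 0% = enzyme with no compound and 100% = blank without enzyme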
Target sequence (P00748 20-372 limits assumed): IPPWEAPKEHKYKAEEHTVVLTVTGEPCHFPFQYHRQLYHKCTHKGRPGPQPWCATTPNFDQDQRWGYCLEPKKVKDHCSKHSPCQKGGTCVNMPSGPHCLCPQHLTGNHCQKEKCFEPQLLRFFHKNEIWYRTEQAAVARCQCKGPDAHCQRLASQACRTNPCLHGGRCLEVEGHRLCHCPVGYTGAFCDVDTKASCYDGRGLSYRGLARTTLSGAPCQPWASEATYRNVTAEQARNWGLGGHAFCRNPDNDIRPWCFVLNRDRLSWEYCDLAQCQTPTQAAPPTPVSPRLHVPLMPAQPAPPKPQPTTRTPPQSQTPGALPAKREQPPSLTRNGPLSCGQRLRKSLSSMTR
Target sequence (P00748 373-615 limits assumed): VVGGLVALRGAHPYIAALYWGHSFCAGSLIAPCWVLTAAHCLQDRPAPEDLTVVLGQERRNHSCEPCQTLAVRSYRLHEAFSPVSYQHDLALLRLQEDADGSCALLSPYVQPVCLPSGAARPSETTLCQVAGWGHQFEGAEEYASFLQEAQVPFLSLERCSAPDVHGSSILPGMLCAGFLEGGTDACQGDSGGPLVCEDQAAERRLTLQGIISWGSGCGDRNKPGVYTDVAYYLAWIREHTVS
EP2 modulator = EP2 receptor (human) modulation | P43116 | EP2-expressing cells, cAMP HTRF FRET, PGE2 co-stimulation | induction, % at 25 µM | 0.83% of 260,000 active | AID 940;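 active = compounds whose cAMP rise, as percent of the full-agonist control response, exceeds 60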;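 note: rat C6 glioma line stably carrying human EP2 under a CMV promoter; the protocol text gives 20 µM as final concentration; 100% = response of wells given 1 µM PGE2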
Numbers without * were called inactive.

Results for CN1CCCC1CCNc1ccc2sc3ccccc3c(=O)c2c1 (stereo not given) ?
PGE2 EP2 inh: 44*

What do the screens show for `COCCCn1c(=N)c(C(=O)OC)cc2c(=O)n3cc(C)ccc3nc21`?
PGE2 EP2 inh: 11; EP2 modulator: 23

Results for O=C(O)CSc1ncnc2c1oc1ccccc12 ?
PGE2 EP2 inh: -1; FXIa inh 1536: 2; hK5 inh: 6; thrombin 1536: 2; FXIIa inh: 12; EP2 modulator: 14

What do the screens show for `CCC(=O)Nc1nc(-c2ccccc2)nc(SC)c1C(C)=O`?
PGE2 EP2 inh: 11; FXIa inh 1536: -9; hK5 inh: -4; thrombin 1536: -23; FXIIa inh: 5; EP2 modulator: -18

How did CCN1C(=O)c2n[nH]c(C(=O)OC)c2C1=O do in these assays?
PGE2 EP2 inh: 6; FXIa inh 1536: 17; hK5 inh: 90*; thrombin 1536: 14; FXIIa inh: 44*; EP2 modulator: 5

Results for O=C(Cn1c(-c2ccccn2)nc2ccccc21)N/N=C/c1ccccn1 ?
PGE2 EP2 inh: 4; FXIa inh 1536: -2; hK5 inh: -3; thrombin 1536: -8; FXIIa inh: 8; EP2 modulator: -17

How did N#Cc1c2n(c3c(=O)n(Cc4ccccc4)cnc13)CCCC2 do in these assays?
PGE2 EP2 inh: 5; FXIa inh 1536: 15; hK5 inh: -21; thrombin 1536: 9; FXIIa inh: 44*; EP2 modulator: 24

How did O=C(CC1Oc2ccccc2NC1=O)NCCCN1CCCC1=O (stereo not given) do in these assays?
PGE2 EP2 inh: 22; FXIa inh 1536: 2; hK5 inh: 53*; thrombin 1536: 12; FXIIa inh: 18; EP2 modulator: -32

What do the screens show for `COc1ccc(S(=O)(=O)N(CCCN2CCCC2=O)Cc2cc3c(C)cc(C)cc3[nH]c2=O)cc1`?
PGE2 EP2 inh: 17; FXIa inh 1536: -6; hK5 inh: 133*; thrombin 1536: 6; FXIIa inh: -1; EP2 modulator: -10

What do the screens show for `Cc1[nH]c(=O)[nH]c(=O)c1/C=N/NC(=O)[C@@H](N)CC(C)C`?
PGE2 EP2 inh: 7; FXIa inh 1536: 31; hK5 inh: 21; thrombin 1536: 3; FXIIa inh: 45*; EP2 modulator: -19

What do the screens show for `CCc1cccc(C)c1NC(=O)CSc1nnc(-c2cccnc2)n1CC`?
PGE2 EP2 inh: 9; EP2 modulator: -19

How did Cc1ccc(SCC(=O)N2CCOCC2)cc1 do in these assays?
PGE2 EP2 inh: 11; FXIa inh 1536: 1; hK5 inh: -18; thrombin 1536: 2; FXIIa inh: 10; EP2 modulator: 18

Results for Cc1ccc(NC(=O)c2ccc3ccccc3n2)cc1S(=O)(=O)N1CCOCC1 ?
PGE2 EP2 inh: 10; FXIa inh 1536: 28; hK5 inh: 15; thrombin 1536: 48*; FXIIa inh: 24; EP2 modulator: -63

How did O=C(Oc1ccc(=O)n(-c2ccccc2)n1)c1ccc(F)cc1 do in these assays?
PGE2 EP2 inh: 6; FXIa inh 1536: 36; hK5 inh: 10; thrombin 1536: 6; FXIIa inh: 16; EP2 modulator: 3

How did CCCCCCCCn1cnc2c(N)c(C)c(C)cc21 do in these assays?
PGE2 EP2 inh: 3; FXIa inh 1536: 5; hK5 inh: 8; thrombin 1536: 0; FXIIa inh: 17; EP2 modulator: 62*

Results for O=C1C2C3c4ccccc4C(c4ccccc43)C2C(=O)N1/N=C/c1cccc(O)c1 (stereo not given) ?
PGE2 EP2 inh: 6; FXIa inh 1536: 4; hK5 inh: 42*; thrombin 1536: 20; FXIIa inh: 24; EP2 modulator: 13

How did COc1ccccc1NC(=O)c1sc2ncn(CCc3ccccc3)c(=O)c2c1C do in these assays?
PGE2 EP2 inh: 6; EP2 modulator: -6

Results for O=C(CSc1nc2ccccc2s1)NC1CCCC1 ?
PGE2 EP2 inh: 5; FXIa inh 1536: 7; hK5 inh: 8; thrombin 1536: 4; FXIIa inh: 42*; EP2 modulator: -4

What do the screens show for `Cc1ccc(C(C(=O)NC2CCCCC2)N(Cc2ccco2)C(=O)Cc2cccs2)cc1` (stereo not given)?
PGE2 EP2 inh: 9; EP2 modulator: 62*

How did CCOC(=O)c1cc(-c2ccccc2)nc2ccc(C)cc12 do in these assays?
PGE2 EP2 inh: 4; FXIa inh 1536: -5; hK5 inh: -8; thrombin 1536: -3; FXIIa inh: 1; EP2 modulator: 66*

Results for Cc1cc(C)n(C(C)CC(=O)O)n1 (stereo not given) ?
PGE2 EP2 inh: 6; EP2 modulator: 29

Results for O=C(NCc1cccnc1)C(=O)C1C(=O)Nc2ccccc21 (stereo not given) ?
PGE2 EP2 inh: 3; FXIa inh 1536: -2; hK5 inh: 41*; thrombin 1536: -3; FXIIa inh: 2; EP2 modulator: -3

What do the screens show for `O=C(Nc1nc2c(Cl)ccc(Cl)c2s1)c1ccco1`?
PGE2 EP2 inh: 70*; FXIa inh 1536: -6; hK5 inh: -25; thrombin 1536: -11; FXIIa inh: 6; EP2 modulator: -17

How did COc1cc(C(=O)Nc2sc3c(c2C(=O)NCC2CCCO2)CCCC3)cc(OC)c1OC (stereo not given) do in these assays?
PGE2 EP2 inh: 14; EP2 modulator: 18

How did C=C(C)CNC(=S)N/N=C(\C)c1cccc(NC(C)=O)c1 do in these assays?
PGE2 EP2 inh: 11; FXIa inh 1536: 49*; hK5 inh: 75*; thrombin 1536: 11; FXIIa inh: 34; EP2 modulator: -66

What do the screens show for `CN(C)S(=O)(=O)Oc1cccc(C(=O)Nc2ccc(Cl)c(Cl)c2)c1`?
PGE2 EP2 inh: 40*; FXIa inh 1536: 2; hK5 inh: -12; thrombin 1536: 2; FXIIa inh: 6; EP2 modulator: -63

Results for COc1ccc(C(=O)NC(=S)Nc2cccc(Cl)c2N2CCOCC2)cc1[N+](=O)[O-] ?
PGE2 EP2 inh: 7; FXIa inh 1536: 8; hK5 inh: 42*; thrombin 1536: 2; FXIIa inh: 15; EP2 modulator: 26

How did CC(C)N(CCCNC(=O)CC1Oc2ccccc2NC1=O)Cc1ccccc1 (stereo not given) do in these assays?
PGE2 EP2 inh: 18; FXIa inh 1536: 1; hK5 inh: 55*; thrombin 1536: 8; FXIIa inh: 22; EP2 modulator: -14

Results for COc1ccc2oc(=O)c(-c3csc(NNC(=O)c4ccc(C)cc4)n3)cc2c1 ?
PGE2 EP2 inh: 3; EP2 modulator: -16

Results for O=C(/C=C/c1ccccc1)N1c2ccccc2Sc2ccc(C(F)(F)F)cc21 ?
PGE2 EP2 inh: 12; FXIa inh 1536: -7; hK5 inh: 0; thrombin 1536: -10; FXIIa inh: 4; EP2 modulator: 42

How did O=C(Cc1c(F)cccc1Cl)N1CCC(n2cnc3cccnc32)CC1 do in these assays?
PGE2 EP2 inh: 7; EP2 modulator: 5

Results for Cc1cc(C)nc(NNC(=O)c2ccc(Cl)cc2)n1 ?
PGE2 EP2 inh: 13; EP2 modulator: -20

Compound activity deposited in PubChem BioAssay by several laboratories.
